Assay outcomes: PubChem, several laboratories
MC4R antag cAMP: human MC4R antagonism in cAMP assay | 360,000 compounds, 0.48% hits | inhibition, % at 6.5 µM | P32245 | MC4R-expressing cells, MTII-stimulated cAMP, LANCE TR-FRET;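 active = inhibition above its plate's cutoff, the mean of tested wells on that plate plus 3 SD, cut at about 29% in these data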;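 note: 0% = Melanotan II alone and 100% = Melanotan II plus saturating MCL0020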
Target sequence (P32245 whole entry, looked up): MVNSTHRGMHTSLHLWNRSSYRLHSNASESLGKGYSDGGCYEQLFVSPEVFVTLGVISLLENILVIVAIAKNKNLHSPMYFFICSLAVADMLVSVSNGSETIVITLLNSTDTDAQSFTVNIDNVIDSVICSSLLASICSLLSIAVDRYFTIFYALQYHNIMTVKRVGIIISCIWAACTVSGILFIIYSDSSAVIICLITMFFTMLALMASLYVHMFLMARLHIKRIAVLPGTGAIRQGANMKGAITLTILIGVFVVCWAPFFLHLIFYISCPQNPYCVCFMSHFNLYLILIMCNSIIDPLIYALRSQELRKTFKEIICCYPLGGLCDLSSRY
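system = U2OS cells with stable human MC4R expression | also added = Melanotan II challenge after compound preincubation | dosing = one concentration, 6.5 µM nominal | incubation = compound 30 min, challenge 1 h, detection 1 h | measured by = TR-FRET with Eu-cAMP and labeled anti-cAMP, 671 nm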
MC4R ag barr: human MC4R agonism via beta-arrestin | P32245 | U2OS MC4R beta-arrestin complementation, luminescence; percent of melanotan II response, DMSO zero | activation, % at 8.9 µM | 360,000 compounds, 0.98% hits | AID 540308;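 active = activation above a per-plate cutoff, the mean activation of sample wells on that plate plus 3 SD, cut at about 8% in these data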
ATG4B inhibitor: blocks human ATG4B protease cleavage of LC3 substrate; 340,000 compounds, 0.51% hits; inhibition, % at 8.33 µM; ATG4B cleavage of LC3-PLA2, NBD-HPC fluorescence, 1 h; in the data active = inhibition above about 40%
SMARCA2 act: increases SMARCA2 function in MMTV reporter cells. 370,000 compounds, 1% hits. AID 652017. activation, % at 9.1 µM. MG213 cells, MMTV-luciferase reporter, dexamethasone, overnight; in the data active = activation above about 7.8%;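 note: 0% = vehicle wells and 100% = reference activator wells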
MPTP inh: permeability transition pore inhibition. 360,000 compounds, 1.4% hits. inhibition, % at 10 µM. isolated mouse mitochondria, Ca2+ swelling absorbance, 30 min. AID 602449;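 active = inhibition of 50% or more, scaled per plate between neutral and stimulator controls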;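 note: 0% = DMSO wells given calcium and 100% = 1 mM EGTA wells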
MPTP counter: membrane potential counter-screen of mitochondrial pore inhibitors; shares compounds with MPTP inh; isolated mitochondria, Rhodamine 123 fluorescence; inhibition, % at 10 µM; 5,000 compounds, 78% hits; AID 624504; in the data active = inhibition above about 22%;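 note: 0% = DMSO vehicle and 100% = positive control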
MPTP swell DR: MPTP inhibition, dose response swelling confirmation; shares compounds with MPTP inh; isolated mitochondria swelling, absorbance; IC50, µM; 780 compounds, 58% hits; AID 651561; in the data active = IC50 below about 20 µM
MPTP counter DR: MPTP inhibitor counter-screen activity, dose response; 780 compounds, 49% hits; shares compounds with MPTP inh; isolated mitochondria counterscreen, fluorescence read-out; IC50, µM; in the data active = IC50 below about 80 µM
Numbers without * were called inactive. Hits are enriched below; roughly 4.1% of the tested compounds scored in any of these assays.

`CCOc1ccc(CSCCNC(=S)Nc2ccccc2)cc1` gave MC4R antag cAMP 2, MC4R ag barr -1, ATG4B inhibitor 8, SMARCA2 act -2 and MPTP inh 46.
O=C(CCc1ccccc1-c1ccccc1CCNC(=O)COCc1ccccc1)NCc1ccccc1 was read as SMARCA2 act -3.
Screening CC(C)C(=O)NC(c1ccc([N+](=O)[O-])cc1)c1c(O)ccc2ccccc12 (stereo unspecified) returned MC4R antag cAMP 7, MC4R ag barr 1, ATG4B inhibitor 6, SMARCA2 act -4, MPTP inh 87* and MPTP counter 77*.
For CN(NC(=S)Nc1ccc(OC(F)F)cc1)C(=S)Nc1ccc(OC(F)F)cc1 the results were MC4R antag cAMP 17, MC4R ag barr 3, ATG4B inhibitor -1, SMARCA2 act -1, MPTP inh 84* and MPTP counter 93*.
Screening Clc1c(-c2ccccc2)nc2ccccn12 returned MC4R antag cAMP -3, MC4R ag barr 2, ATG4B inhibitor 7, SMARCA2 act 1 and MPTP inh 0.
For CCN(CC)S(=O)(=O)c1cc([N+](=O)[O-])ccc1NNC(=O)Nc1ccc(F)cc1 the results were MC4R antag cAMP 8, MC4R ag barr 0, ATG4B inhibitor -7, SMARCA2 act 0, MPTP inh 86* and MPTP counter 92*.
`CCCN1CCN(C(=S)Nc2ccc([N+](=O)[O-])cc2)CC1` gave MC4R antag cAMP 17, MC4R ag barr 0, ATG4B inhibitor -16, SMARCA2 act 1, MPTP inh 60* and MPTP counter 66*.
O=C(CCN1C(=O)c2cccc([N+](=O)[O-])c2C1=O)NC1CCCCCC1 was read as MC4R antag cAMP 4, MC4R ag barr -2, ATG4B inhibitor -8, SMARCA2 act -2 and MPTP inh 1.
For COCCCNC(=S)N1CCN(c2nc(-c3ccc(Cl)cc3)cs2)CC1 the results were MC4R antag cAMP 3, MC4R ag barr -1, SMARCA2 act -4, MPTP inh 76* and MPTP counter 78*.
CO[C@@H]1CN(C)C(=O)c2ccc(NC(=O)c3ccccc3F)cc2OC[C@@H](C)N(CC2CCOCC2)C[C@@H]1C was read as SMARCA2 act -4 and MPTP inh 0.
Screening Cc1cc(C(=O)Nc2ccc(N3CCOCC3)c3nonc23)ccc1[N+](=O)[O-] returned MC4R antag cAMP -20, MC4R ag barr 4, ATG4B inhibitor 0, SMARCA2 act 1 and MPTP inh 1.
Screening CC1CCN(c2c3c(nc4ncnn24)CCCC3)CC1 returned SMARCA2 act -4.
For O=C(NCCN1CCC(Cc2ccccc2)CC1)C1CCCN(S(=O)(=O)c2ccc(Cl)s2)C1 (stereo unspecified) the results were SMARCA2 act -5.
For O=S1(=O)N[C@@H](Cc2ccccc2)COc2cc(NC3CC3)ccc21 the results were SMARCA2 act 2.
`CCCCCc1ccc(-c2cn(CN3C(=O)c4ccccc4C3=O)nn2)cc1` gave MC4R antag cAMP -5, MC4R ag barr 1, ATG4B inhibitor 7, SMARCA2 act 0, MPTP inh 71*, MPTP counter 11, MPTP swell DR <0.2* and MPTP counter DR <2.5*.
Screening O=[N+]([O-])c1cc(Cl)cc(/C=N/NC(=S)Nc2ccc(S(=O)(=O)N3CCOCC3)cc2)c1O returned MC4R antag cAMP 27, MC4R ag barr -4, ATG4B inhibitor 13, SMARCA2 act -4, MPTP inh 72* and MPTP counter 26*.
CCc1cccc(NC(=O)Nc2cccs2)c1 was read as MC4R antag cAMP 2, MC4R ag barr 0, ATG4B inhibitor -9, SMARCA2 act 6, MPTP inh 79* and MPTP counter 99*.
COc1ccccc1N=c1scc(-c2ccc3c(c2)NC(=O)CO3)n1CC1CCCO1 (stereo unspecified) was read as MC4R antag cAMP 0, MC4R ag barr -2, ATG4B inhibitor -5, SMARCA2 act -1, MPTP inh 64*, MPTP counter 12, MPTP swell DR inactive and MPTP counter DR 41*.
CCCCCCC[C@@H](C/C=C/CCC(=O)N(C)C/C(=C/Cl)C/C(=C\C(=O)N1C[C@H](O)CC1=O)OC)OC was read as MC4R antag cAMP 3, MC4R ag barr 3, ATG4B inhibitor -13, SMARCA2 act -7, MPTP inh 74* and MPTP counter 102*.
For O=C1C(C=Nc2ccccc2O)=C(O)c2ccccc21 the results were MC4R antag cAMP -7, MC4R ag barr 4, ATG4B inhibitor -4, SMARCA2 act 8 and MPTP inh 2.
Screening CN(C)S(=O)(=O)c1cccc(NC(=O)c2ccccc2OCc2ccc(F)cc2)c1 returned MC4R antag cAMP 4, MC4R ag barr 3, ATG4B inhibitor -3, SMARCA2 act -1 and MPTP inh 2.
`Cc1cc(C)n(C(=O)/C(C#N)=N/Nc2cc(Cl)cc(Cl)c2)n1` gave MC4R antag cAMP 5, MC4R ag barr -2, ATG4B inhibitor 4, MPTP inh 103* and MPTP counter 94*.
`CCN(CC)S(=O)(=O)c1cccc(NC(=O)COC(=O)c2[nH]c(C)c(C(C)=O)c2C)c1` gave MC4R antag cAMP 6, MC4R ag barr 0, SMARCA2 act -6, MPTP inh 86* and MPTP counter 88*.
For O=C(c1ccccc1)N1CCC2CCN(S(=O)(=O)c3ccccc3)CC21 (stereo unspecified) the results were SMARCA2 act 3.
`COc1cc(NC(=O)COc2ccc(-n3ccnc3)cc2)cc(OC)c1` gave MC4R antag cAMP 3, MC4R ag barr -1, ATG4B inhibitor -13, SMARCA2 act -4 and MPTP inh -2.
Screening CCCCCCCCCCn1ccc(=N)cc1 returned MC4R antag cAMP -3, MC4R ag barr 2, ATG4B inhibitor 4, SMARCA2 act -12, MPTP inh 65* and MPTP counter 90*.
`O=C(N/N=C/c1cccc(O)c1)c1csc2ccccc12` gave MC4R antag cAMP 19, MC4R ag barr 1, ATG4B inhibitor -22, SMARCA2 act 5, MPTP inh 108*, MPTP counter 2, MPTP swell DR 1.1* and MPTP counter DR >80.
For CN(c1ccccc1)S(=O)(=O)c1cccc(NC(=O)c2ccc(Cl)c([N+](=O)[O-])c2)c1 the results were MC4R antag cAMP 20, MC4R ag barr -1, ATG4B inhibitor -4, SMARCA2 act -2, MPTP inh 95* and MPTP counter 84*.
